A short description of data set [1]: Association constant of compound was evaluated at pH 5. It counts as ADME. The essentials:
(§1)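 UV difference spectroscopy: Ac₂-L-Lys-D-Ala-D-Ala was added to antibiotic at 30 μM (initial) in 10% MeOH/sodium phosphate buffer (pH 5 or pH 9). Double-beam spectrophotometer, 4-cm nonthermostated cells, 24 ± 2 °C. ΔA was monitored at 294 nm, and Ka was taken from the slope of a Scatchard plot.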

Data set [2] is described as follows: Association constant of compound was evaluated at pH 9. The format is ADME. The essentials:
as §1

In data set [3] the test system is Enterococcus faecalis. In words: Minimum inhibitory concentration against Streptococcus faecalis ATCC 7080 evaluated in vitro. It counts as functional. The method, boiled down: (§2)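 Twofold broth microdilution in Oxoid Iso-Sensitest broth, final inoculum ~10⁴ cfu/mL, overnight at 37 °C. MIC (μg/mL) was read as the lowest concentration with no visible growth. Coagulase-negative staphylococci were identified by API STAPH per Kloos and Schleifer.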

In data set [4] the test system is Streptococcus pyogenes. The data set is described as follows: Minimum inhibitory concentration against Streptococcus pyogenes C 203 evaluated in vitro. The format is functional. The method, boiled down:
(§3)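 Twofold broth microdilution in Difco Todd-Hewitt broth, final inoculum ~10⁴ cfu/mL, overnight at 37 °C. MIC (μg/mL) was read as the lowest concentration showing no visible growth.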

The subject of data set [5] is Streptococcus pneumoniae. The data set is described as follows: Minimum inhibitory concentration against Streptococcus pneumoniae UC 41 evaluated in vitro. It counts as functional. The essentials:
as §3

Data set [6] relates to Staphylococcus epidermidis. In words: Minimum inhibitory concentration against Staphylococcus epidermis ATCC 12228 evaluated in vitro. It counts as functional. The essentials: as §2
Data set [7] relates to Staphylococcus aureus. The data set is described as follows: Minimum inhibitory concentration against Staphylococcus aureus Tour evaluated in vitro. It counts as functional. The method, boiled down:
as §2

Data set [8] concerns Streptococcus pyogenes. In words: Minimum inhibitory concentration administered subcutaneously against Streptococcus pyogenes C203 in mouse. To be noted: sc.
Data set [9] has as its system Staphylococcus haemolyticus. In words: Minimum inhibitory concentration against Staphylococcus haemolyticus L1520 evaluated in vitro. It counts as functional. The essentials:
as §2

Data set [10] concerns Staphylococcus epidermidis. The data set is described as follows: Minimum inhibitory concentration against Staphylococcus epidermis L1378 evaluated in vitro. The format is functional. The method, boiled down: as §2
Data set [11] relates to Staphylococcus hominis. In words: Minimum inhibitory concentration against Staphylococcus hominis L1070 evaluated in vitro. The format is functional. The method, boiled down:
as §2

The test system of data set [12] is Staphylococcus simulans. In words: Minimum inhibitory concentration against Staphylococcus simulans L785 evaluated in vitro. It counts as functional. The essentials:
as §2

Data set [13] deals with Streptococcus pyogenes. In words: Minimum inhibitory concentration against Streptococcus pyogenes C203 evaluated in vivo(mouse). It counts as functional. The method, boiled down:
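Mice in groups of five were infected intraperitoneally with S. pyogenes C 203, with inoculum set so untreated animals die of septicemia within 48 h. A single subcutaneous treatment was given immediately after infection. ED₅₀ was calculated from the percentage surviving at each dose on day 7.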

The subject of data set [14] is Staphylococcus warneri. In words: Minimum inhibitory concentration against Staphylococcus warneri L1375 evaluated in vitro. It counts as functional. The method, boiled down:
as §2

In data set [15] the test system is Staphylococcus simulans. In words: Minimum inhibitory concentration against Staphylococcus simulans L1142 evaluated in vitro. The format is functional. The essentials: as §2
[16] abbreviates: Streptococcus pyogenes, read-out: MIC.
Setting [17] is: Streptococcus pneumoniae, read-out: MIC.
Setting [18] is: Staphylococcus epidermidis, ATCC 12228, read-out: MIC.
[19] abbreviates: Staphylococcus aureus, read-out: MIC.

≈ marks a conversion by molar mass, not a printed value.

In general, MIC refers to the least concentration at which growth counts as inhibited. As usually defined, the ED50 is the dose that gives a 50% effect, or the effect in half of the subjects. Take `CCCCC/C=C/CCC(=O)N[C@@H]1[C@H](Oc2c3cc4cc2Oc2ccc(cc2Cl)CC2NC(=O)[C@H](N)c5ccc(O)c(c5)Oc5cc(O)cc(c5)C(NC2=O)C(=O)NC4C(=O)NC2C(=O)/N=C(\Cc4ccc(c(Cl)c4)O3)C(=O)N[C@H](C(=O)O)c3cc(O)cc(O[C@H]4O[C@H](CO)[C@@H](O)[C@@H](O)[C@@H]4O)c3-c3cc2ccc3O)O[C@@H](CO)[C@@H](O)[C@@H]1O` (some centres not stated): the Ka stood at 390000 M⁻¹ in data set [1] and 60000 M⁻¹ in data set [2]. The MIC was found to be 1 µg/mL (≈ 0.604 µM) in data set [3]; 0.063 µg/mL (≈ 0.038 µM) in data set [4] (setting [16]); 0.063 µg/mL (≈ 0.038 µM) in [5] (setting [17]); 0.25 µg/mL (≈ 0.151 µM) in [6] (setting [18]); 0.5 µg/mL (≈ 0.302 µM) in data set [7] (setting [19]). In [8], this molecule came in with an ED50 of 0.35 mg/kg.

As for `CC(=O)N[C@@H]1[C@H](O[C@@H]2c3ccc(c(Cl)c3)Oc3cc4cc(c3O)Oc3ccc(cc3Cl)C[C@H]3NC(=O)[C@H](N)c5ccc(O)c(c5)Oc5cc(O)cc(c5)[C@H](NC3=O)C(=O)N[C@H]4C(=O)N[C@H]3C(=O)N[C@@H]2C(=O)N[C@H](C(=O)O)c2cc(O)cc(O)c2-c2cc3ccc2O)O[C@@H](CO)[C@@H](O)[C@@H]1O`, the Ka in [1] worked out at 2.6e+06 M⁻¹; in data set [2] it was 32000 M⁻¹. For the same molecule, the MIC in data set [3] was determined as 1 µg/mL (≈ 0.713 µM); in data set [4] (setting [16]) it was 0.5 µg/mL (≈ 0.357 µM); in data set [5] (setting [17]), 1 µg/mL (≈ 0.713 µM); in [6] (setting [18]), 0.125 µg/mL (≈ 0.0892 µM); in data set [7] (setting [19]), 0.5 µg/mL (≈ 0.357 µM).

On to `CC(=O)N[C@@H]1[C@H](O[C@@H]2c3ccc(c(Cl)c3)Oc3cc4cc(c3O)Oc3ccc(cc3Cl)C[C@H]3NC(=O)[C@H](N)c5ccc(O)c(c5)Oc5cc(O)cc(c5)[C@H](NC3=O)C(=O)N[C@H]4C(=O)N[C@H]3C(=O)N[C@@H]2C(=O)N[C@H](C(=O)O)c2cc(O)cc(O[C@H]4O[C@H](CO)[C@@H](O)[C@@H](O)[C@@H]4O)c2-c2cc3ccc2O)O[C@@H](CO)[C@@H](O)[C@@H]1O`, for which the Ka in data set [1] came out at 1200000 M⁻¹; in data set [2] it was 90000 M⁻¹. Besides, the MIC in data set [3] was 2 µg/mL (≈ 1.28 µM); in data set [4] (setting [16]), 0.5 µg/mL (≈ 0.32 µM); in data set [5] (setting [17]), 0.5 µg/mL (≈ 0.32 µM); in data set [6] (setting [18]) it was 0.25 µg/mL (≈ 0.16 µM); in [7] (setting [19]), 0.25 µg/mL (≈ 0.16 µM).

In [1], `N[C@H]1C(=O)NC2Cc3ccc(c(Cl)c3)Oc3cc4cc(c3O)Oc3ccc(cc3Cl)C/C3=N\C(=O)C(NC(=O)C4NC(=O)C(NC2=O)c2cc(O)cc(c2)Oc2cc1ccc2O)c1ccc(O)c(c1)-c1c(O)cc(O)cc1[C@@H](C(=O)O)NC3=O` (some centres not stated) gave a Ka of 100000 M⁻¹. The MIC stood at 0.5 µg/mL (≈ 0.423 µM) in data set [9]; 0.125 µg/mL (≈ 0.106 µM) in data set [10]; 1 µg/mL (≈ 0.847 µM) in data set [4] (setting [16]); 1 µg/mL (≈ 0.847 µM) in data set [5] (setting [17]); 0.125 µg/mL (≈ 0.106 µM) in data set [6] (setting [18]); 0.25 µg/mL (≈ 0.212 µM) in data set [7] (setting [19]). In addition, the minimal inhibitory concentration (MIC) in data set [11] amounted to 0.125 µg/mL (≈ 0.106 µM); in data set [12], 0.125 µg/mL (≈ 0.106 µM); in data set [14], 1 µg/mL (≈ 0.847 µM); in data set [15] it was 0.125 µg/mL (≈ 0.106 µM). In addition, in data set [13], the ED50 amounted to 5 mg/kg.

Turning to `CCCCC/C=C/CCC(=O)N[C@@H]1[C@H](Oc2c3cc4cc2Oc2ccc(cc2Cl)[C@@H](O[C@@H]2O[C@@H](CO)[C@@H](O)[C@H](O)[C@@H]2NC(C)=O)[C@@H]2NC(=O)[C@H](NC(=O)[C@@H]4NC(=O)[C@H]4NC(=O)[C@@H](Cc5ccc(c(Cl)c5)O3)NC(=O)[C@H](N)c3ccc(O)c(c3)Oc3cc(O)cc4c3)c3ccc(O)c(c3)-c3c(O[C@H]4O[C@H](CO)[C@@H](O)[C@@H](O)[C@@H]4O)cc(O)cc3[C@@H](C(=O)O)NC2=O)O[C@@H](CO)[C@@H](O)[C@@H]1O`, the Ka in data set [1] worked out at 1600000 M⁻¹; in [2], 2.1e+06 M⁻¹. The minimal inhibitory concentration (MIC) in data set [9] was 4 µg/mL (≈ 2.13 µM); in [3], 0.125 µg/mL (≈ 0.0666 µM); in data set [10], 0.5 µg/mL (≈ 0.266 µM); in data set [4] (setting [16]), 0.063 µg/mL (≈ 0.0336 µM); in [5] (setting [17]), 0.063 µg/mL (≈ 0.0336 µM); in [6] (setting [18]), 0.25 µg/mL (≈ 0.133 µM). Also, the MIC in data set [7] (setting [19]) was determined as 0.125 µg/mL (≈ 0.0666 µM); in data set [11], 0.25 µg/mL (≈ 0.133 µM); in data set [12] it was 0.25 µg/mL (≈ 0.133 µM); in data set [14], 2 µg/mL (≈ 1.07 µM); in [15], 0.125 µg/mL (≈ 0.0666 µM). The molecule also had an ED50 in data set [8] of 0.18 mg/kg.

As to `N[C@H]1C(=O)NC2Cc3ccc(c(Cl)c3)Oc3cc4cc(c3O)Oc3ccc(cc3Cl)C/C3=N\C(=O)C(NC(=O)C4NC(=O)C(NC2=O)c2cc(O)cc(c2)Oc2cc1ccc2O)c1ccc(O)c(c1)-c1c(O[C@H]2O[C@H](CO)[C@@H](O)[C@@H](O)[C@@H]2O)cc(O)cc1[C@@H](C(=O)O)NC3=O` (some centres not stated), the Ka in data set [1] worked out at 380000 M⁻¹; in data set [2], 61000 M⁻¹. For the same molecule, the minimum inhibitory concentration (MIC) in data set [3] came out at 1 µg/mL (≈ 0.745 µM); in data set [4] (setting [16]) it was 2 µg/mL (≈ 1.49 µM); in data set [5] (setting [17]), 2 µg/mL (≈ 1.49 µM); in data set [6] (setting [18]), 0.5 µg/mL (≈ 0.372 µM); in data set [7] (setting [19]), 0.25 µg/mL (≈ 0.186 µM). The molecule also displayed a 50% effective dose (ED50) in data set [8] of 5.8 mg/kg.

As to `N[C@H]1C(=O)NC2Cc3ccc(c(Cl)c3)Oc3cc4cc(c3O)Oc3ccc(cc3Cl)/C=C3\NC(=O)C(NC(=O)C4NC(=O)C(NC2=O)c2cc(O)cc(c2)Oc2cc1ccc2O)c1ccc(O)c(c1)-c1c(O)cc(O)cc1[C@@H](C(=O)O)NC3=O` (stereo in doubt; 4), the Ka in [1] and in data set [2] was below 100 M⁻¹ each time. The minimum inhibitory concentration (MIC) in data set [4] was 4 µg/mL (≈ 3.39 µM); in data set [5] it was 4 µg/mL (≈ 3.39 µM); in [6] it was 0.125 µg/mL (≈ 0.106 µM); in data set [7], 1 µg/mL (≈ 0.847 µM).

Take `N[C@H]1C(=O)NC2Cc3ccc(c(Cl)c3)Oc3cc4cc(c3O)Oc3ccc(cc3Cl)/C=C3\NC(=O)C(NC(=O)C4NC(=O)C(NC2=O)c2cc(O)cc(c2)Oc2cc1ccc2O)c1ccc(O)c(c1)-c1c(O)cc(O)cc1[C@@H](C(=O)O)NC3=O` (stereo in doubt; 5): in data set [2], the Ka is below 100 M⁻¹. Further, the minimum inhibitory concentration (MIC) is 16 µg/mL (≈ 13.5 µM) in data set [3]; 8 µg/mL (≈ 6.77 µM) in data set [4] (setting [16]); 8 µg/mL (≈ 6.77 µM) in [5] (setting [17]); 0.5 µg/mL (≈ 0.423 µM) in data set [6]; 2 µg/mL (≈ 1.69 µM) in data set [7] (setting [19]).

Take `N[C@H]1C(=O)N[C@@H]2Cc3ccc(c(Cl)c3)Oc3cc4cc(c3O)Oc3ccc(cc3Cl)[C@@H](O)[C@@H]3NC(=O)[C@H](NC(=O)[C@@H]4NC(=O)[C@@H](NC2=O)c2cc(O)cc(c2)Oc2cc1ccc2O)c1ccc(O)c(c1)-c1c(O)cc(O)cc1[C@@H](C(=O)O)NC3=O` [TEICOPLANIN AGLYCON]: the Ka in data set [1] is 2.5e+06 M⁻¹; in data set [2], 30000 M⁻¹. The minimum inhibitory concentration (MIC) in data set [9] worked out at 0.125 µg/mL (≈ 0.104 µM); in data set [3], 0.125 µg/mL (≈ 0.104 µM); in data set [10], 0.063 µg/mL (≈ 0.0525 µM); in [4] (setting [16]), 0.125 µg/mL (≈ 0.104 µM); in [5] (setting [17]) it was 0.125 µg/mL (≈ 0.104 µM); in [6] (setting [18]) it was 0.016 µg/mL (≈ 0.0133 µM). For the same molecule, the MIC in data set [7] (setting [19]) came out at 0.063 µg/mL (≈ 0.0525 µM); in data set [11], 0.063 µg/mL (≈ 0.0525 µM); in [12], 0.063 µg/mL (≈ 0.0525 µM); in data set [14], 0.25 µg/mL (≈ 0.209 µM); in [15], 0.063 µg/mL (≈ 0.0525 µM). It took a dose of 0.95 mg/kg to reach the 50% effect level in data set [8] (ED50).
